Results as given in ChEMBL document CHEMBL3244133, “Synthesis and biological activities of some uronic acids, uronates, uronamides, and urononitriles of pyrimidine nucleosides” (J Med Chem, 1978).
The source made the active and inactive calls. No cut-off for these calls is given here.

How the values were obtained:
[1] = test system: Lacticaseibacillus casei; experiment: Inhibition of Lactobacillus casei deoxythymidylate synthetase at 250 uM
[2] = Competitive inhibition of HSV-1 pyrimidine deoxythymidine kinase using 2-[14C]deoxythymidine as substrate; set-up: species or system Human alphaherpesvirus 1
Procedure, shortened: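 HSV-1 encoded pyrimidine deoxyribonucleoside kinase, purified from LMTK⁻ cells. Assay at 37 °C in 50 mM Tris pH 7.8 with 3 mM ATP·Mg²⁺, 0.3 mg/mL BSA, 0.3 mM 2-mercaptoethanol and 2% glycerol. Substrate was varied [2-¹⁴C]deoxythymidine plus analogue. Reaction was started with enzyme; aliquots were taken over time and phosphorylated product measured. Ki came from double-reciprocal plots.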

[3] = test system: L1210; experiment: Inhibition of deoxythymidylate synthetase in mouse L1210 cells at 250 uM; type: cell-based
[4] = Antiviral activity against HSV1 CL101 infected in African green monkey Vero cells assessed as inhibition of plaque formation at 0.1 uM after 40 hrs relative to control; type: functional, Herpes simplex virus (type 1 / strain CL101); conditions: Human alphaherpesvirus 1, Vero
[5] = test system: CCRF S-180; experiment: Cytotoxicity against mouse S180 cells at 0.001 uM after 18 to 42 hrs relative to control; type: functional
[6] = test system: Enterococcus faecium; experiment: Antimicrobial activity against Streptococcus faecium assessed as growth inhibition at 400 uM after 15 to 17 hrs by turbidity assay in presence of 7 uM deoxythymidine; type: functional
Procedure, shortened: (§1)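 S. faecium (ATCC 8043), washed and resuspended in saline to 100 Klett units, then diluted 10-fold as inoculum. Test compound was added to basal medium with deoxythymidine (7 μM final) or folic acid (4.53 nM final). Incubation was 15-17 h at 37 °C. Growth was taken as the turbidity change before versus after incubation, read on a Klett colorimeter with a red filter (640-700 nm).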

[7] = test system: Enterococcus faecium; experiment: Antimicrobial activity against Streptococcus faecium assessed as growth inhibition at 400 uM after 15 to 17 hrs by turbidity assay in presence of 4.53 nM folic acid; type: functional; procedure, shortened: as §1
[8] = Retention time of the compound by liquid chromatography; type: physicochemical
Procedure, shortened: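 Reverse-phase HPLC with a methanol-water gradient, separating uronic acids from the parent pyrimidine bases and nucleosides.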

[9] = test system: Enterococcus faecium; experiment: Antimicrobial activity against Streptococcus faecium after 15 to 17 hrs by turbidity assay; type: functional; conditions: read-out: ED50 (the source's name); procedure, shortened: as §1
[10] = Dissociation constant, pKa of the compound; type: physicochemical
[11] = Antiviral activity against HSV1 CL101 infected in African green monkey Vero cells assessed as inhibition of plaque formation at 400 uM after 40 hrs relative to control; type: functional, Herpes simplex virus (type 1 / strain CL101); conditions: Human alphaherpesvirus 1, Vero
[12] = Antiviral activity against HSV1 CL101 infected in African green monkey Vero cells assessed as inhibition of plaque formation at 40 uM after 40 hrs relative to control; type: functional, Herpes simplex virus (type 1 / strain CL101); conditions: Human alphaherpesvirus 1, Vero
[13] = test system: CCRF S-180; experiment: Cytotoxicity against mouse S180 cells at 400 uM after 18 to 42 hrs relative to control; type: functional
[14] = test system: Enterococcus faecium; experiment: Antimicrobial activity against Streptococcus faecium assessed as concentration required for maximum growth inhibition after 15 to 17 hrs by turbidity assay; type: functional; procedure, shortened: as §1
[15] = Antiviral activity against HSV1 CL101 infected in African green monkey Vero cells assessed as inhibition of plaque formation at 200 uM after 40 hrs relative to control; type: functional, Herpes simplex virus (type 1 / strain CL101); conditions: Human alphaherpesvirus 1, Vero
[16] = test system: CCRF S-180; experiment: Cytotoxicity against mouse S180 cells at 5 uM after 18 to 42 hrs relative to control; type: functional
[17] = Antiviral activity against HSV1 CL101 infected in African green monkey Vero cells assessed as inhibition of plaque formation at 10 uM after 40 hrs relative to control; type: functional, Herpes simplex virus (type 1 / strain CL101); conditions: Human alphaherpesvirus 1, Vero
[18] = Antiviral activity against HSV1 CL101 infected in African green monkey Vero cells assessed as inhibition of plaque formation at 50 uM after 40 hrs relative to control; type: functional, Herpes simplex virus (type 1 / strain CL101); conditions: Human alphaherpesvirus 1, Vero

With `N#C[C@H]1O[C@@H](n2cc(F)c(=O)[nH]c2=O)C[C@@H]1O` the inhibition [1] was “inactive”, the Ki [2] was 75 µM and the inhibition [3] was “inactive”.

With `O=c1[nH]c(=O)n([C@H]2C[C@H](O)[C@@H](CO)O2)cc1F` [FLOXURIDINE] the inhibition at 0.1 µM [4] was 88%, the inhibition at 0.001 µM [5] was 95% and the “inhibition (INH)” value [6] was 96%. For the same compound, the “inhibition (INH)” value [7] was 95%, the Ki [2] was 1.5 µM and the Retention_time [8] was 7.93 min.

`Nc1nc(=O)n([C@H]2C[C@H](O)[C@@H](C(=O)O)O2)cc1I` showed a Retention_time [8] of 3.35 min.

`CC(=O)O[C@H]1C[C@H](n2cc(F)c(=O)[nH]c2=O)O[C@@H]1C(N)=O` gave a Ki [2] of 960 µM.

In the case of `COC(=O)[C@H]1O[C@@H](n2cc(I)c(=O)[nH]c2=O)C[C@@H]1O`, the Ki [2] is reported as 1.5 µM.

Work on `COC(=O)[C@H]1O[C@@H](n2cc(Br)c(=O)[nH]c2=O)C[C@@H]1O` yielded a Ki [2] of 2.9 µM.

For `Cc1cn([C@H]2C[C@H](O)[C@@H](CO)O2)c(=O)[nH]c1=O` [DOXRIBTIMINE], the EC50 [9] was 11 µM and the pKa [10] was 9.8.

`O=c1[nH]c(=O)n([C@H]2C[C@H](O)[C@@H](CF)O2)cc1I` gave a Ki [2] of 1.5 µM.

`CC(=O)O[C@H]1C[C@H](n2cc(I)c(=O)[nH]c2=O)O[C@@H]1C#N` gave a Ki [2] of 18 µM.

`CC(=O)O[C@H]1C[C@H](n2cc(Br)c(=O)[nH]c2=O)O[C@@H]1C(N)=O` gave a Ki [2] of 192 µM.

In the case of `NC(=O)[C@H]1O[C@@H](n2cc(I)c(O)nc2=O)C[C@@H]1O`, the inhibition at 400 µM [11] is reported as 96%, the inhibition at 40 µM [12] is reported as 78% and the inhibition at 400 µM [13] is reported as 0%. The “inhibition (INH)” value [6] was 0%, the “inhibition (INH)” value [7] was 28% and the Ki [2] was 1 µM.

`CC(=O)O[C@H]1C[C@H](n2cc(Br)c(=O)[nH]c2=O)O[C@@H]1C#N` gave a Ki [2] of 28 µM.

`O=c1ccn([C@H]2C[C@H](O)[C@@H](CO)O2)c(=O)[nH]1` [DEOXYURIDINE] showed an EC50 [9] of 37 µM, a pKa [10] of 9.3 and a Ki [2] of 9.5 µM.

`CC(=O)O[C@H]1C[C@H](n2cc(C)c(=O)[nH]c2=O)O[C@@H]1CO` showed a Ki [2] of 58 µM.

With `COC(=O)[C@H]1O[C@@H](n2ccc(=O)[nH]c2=O)C[C@@H]1O` the Ki [2] was 500 µM.

In the case of `NC(=O)[C@H]1O[C@@H](n2ccc(O)nc2=O)C[C@@H]1O` (stereo in doubt; 19) [listing 1 of 2 here], the inhibition at 400 µM [11] is reported as 0%, the inhibition at 400 µM [13] is reported as 0% and the “inhibition (INH)” value [6] is reported as 71%. The “inhibition (INH)” value [7] was 22%, the EC50 [9] was 200 µM and the Activity [14] was 600 µM.

For `Nc1ccn([C@@H]2O[C@H](C(=O)O)[C@@H](O)[C@@H]2O)c(=O)n1`, the inhibition at 400 µM [11] was 0%, the inhibition at 400 µM [13] was 76% and the “inhibition (INH)” value [6] was 0%. The “inhibition (INH)” value [7] was 0% and the Retention_time [8] was 2.56 min.

Work on `O=c1[nH]cc(Br)c(=O)[nH]1` [5-BROMOURACIL] yielded a Retention_time [8] of 7.69 min.

Work on `NC(=O)[C@H]1O[C@@H](n2cc(Br)c(O)nc2=O)C[C@@H]1O` yielded an inhibition at 400 µM [11] of 92%, an inhibition at 40 µM [12] of 42% and an inhibition at 400 µM [13] of 0%. For the same compound, the “inhibition (INH)” value [6] was 0%, the “inhibition (INH)” value [7] was 0% and the Ki [2] was 0.8 µM.

For `NC(=O)[C@H]1O[C@@H](n2cc(F)c(=O)[nH]c2=O)C[C@@H]1O`, the inhibition [1] was “inactive”, the Ki [2] was 18 µM and the inhibition [3] was “inactive”.

In the case of `O=C(O)[C@H]1O[C@@H](n2cc(I)c(O)nc2=O)C[C@@H]1O`, the Ki [2] is reported as 4.2 µM and the Retention_time [8] is reported as 2.97 min.

For `N#C[C@H]1O[C@@H](n2cc(I)c(O)nc2=O)C[C@@H]1O`, the inhibition at 400 µM [11] was 74%, the inhibition at 400 µM [13] was 0% and the “inhibition (INH)” value [6] was 0%. The “inhibition (INH)” value [7] was 14% and the Ki [2] was 1.3 µM.

Compound `Nc1nc(=O)n([C@H]2C[C@H](O)[C@@H](C(=O)O)O2)cc1Br` has a Retention_time [8] of 3.05 min.

In the case of `O=c1[nH]cc(I)c(=O)[nH]1`, the Retention_time [8] is reported as 8.85 min.

Work on `Nc1nc(=O)n([C@H]2C[C@H](O)[C@@H](CO)O2)cc1I` [IBACITABINE] yielded a Retention_time [8] of 19.87 min.

`Nc1ccn([C@H]2C[C@H](O)[C@@H](CO)O2)c(=O)n1` [DOXECITINE] showed an EC50 [9] of 50 µM.

With `Nc1ccn([C@@H]2O[C@H](CO)[C@@H](O)[C@@H]2O)c(=O)n1` [CYTARABINE] the inhibition at 200 µM [15] was 91%, the inhibition at 5 µM [16] was 98% and the Retention_time [8] was 2.07 min.

For `O=c1[nH]c(=O)n([C@H]2C[C@H](O)[C@@H](CO)O2)cc1Br` [BROXURIDINE], the inhibition at 10 µM [17] was 99.6%, the “inhibition (INH)” value [6] was 76% and the “inhibition (INH)” value [7] was 91%. The Ki [2] was 0.2 µM and the Retention_time [8] was 12.16 min.

Compound `CC(=O)O[C@H]1C[C@H](n2cc(I)c(=O)[nH]c2=O)O[C@@H]1C(N)=O` has a Ki [2] of 20 µM.

With `Cc1cn([C@H]2C[C@H](O)[C@@H](C(=O)O)O2)c(=O)[nH]c1=O` [5'-CARBOXY THYMIDINE] the Ki [2] was 5.4 µM.

In the case of `NC(=O)[C@H]1O[C@@H](n2ccc(O)nc2=O)C[C@@H]1O` (stereo in doubt), the Ki [2] is reported as 310 µM and the Activity [14] is reported as 600 µM.

`N#C[C@H]1O[C@@H](n2cc(Br)c(=O)[nH]c2=O)C[C@@H]1O` showed a Ki [2] of 1.8 µM.

With `COC(=O)[C@H]1O[C@@H](n2cc(F)c(O)nc2=O)C[C@@H]1O` the inhibition [1] was “inactive”, the inhibition at 400 µM [11] was 0% and the inhibition at 400 µM [13] was 32%. For the same compound, the “inhibition (INH)” value [6] was 0%, the “inhibition (INH)” value [7] was 0% and the Ki [2] was 410 µM. The inhibition [3] was “inactive”.

Work on `COC(=O)[C@H]1O[C@@H](n2cc(C)c(=O)[nH]c2=O)C[C@@H]1O` yielded a Ki [2] of 4 µM.

With `Nc1nc(=O)n([C@H]2C[C@H](O)[C@@H](CO)O2)cc1Br` the Retention_time [8] was 16.53 min.

Work on `O=C(O)[C@H]1O[C@@H](n2ccc(=O)[nH]c2=O)C[C@@H]1O` yielded a Ki [2] of 500 µM.

In the case of `NC(=O)[C@H]1O[C@@H](n2ccc(O)nc2=O)C[C@@H]1O` (stereo in doubt; 19) [listing 2 of 2 here], the inhibition [1] is reported as “inactive” and the inhibition [3] is reported as “inactive”.

Work on `O=c1[nH]cc(F)c(=O)[nH]1` [FLUOROURACIL] yielded a Retention_time [8] of 5.29 min.

For `O=C(O)[C@H]1O[C@@H](n2cc(F)c(=O)[nH]c2=O)C[C@@H]1O` [RIBOFURANURONIC ACID], the inhibition [1] was “inactive” and the inhibition [3] was “inactive”.

`Cc1cn([C@H]2C[C@H](O)[C@@H](C(N)=O)O2)c(=O)[nH]c1=O` gave a Ki [2] of 1.6 µM.

For `O=c1[nH]c(=O)n([C@H]2C[C@H](O)[C@@H](CO)O2)cc1I` [IDOXURIDINE], the inhibition at 50 µM [18] was 99.7%, the “inhibition (INH)” value [6] was 12% and the “inhibition (INH)” value [7] was 71%. The Ki [2] was 0.2 µM and the Retention_time [8] was 14.41 min.

Work on `O=C(O)[C@H]1O[C@@H](n2cc(Br)c(O)nc2=O)C[C@@H]1O` yielded a Ki [2] of 2.7 µM and a Retention_time [8] of 2.56 min.
